Where two headings read alike, the source gives them in different places.
How the values were obtained:
[1] = Lipid solubilization assay; type: physicochemical; details: 5.0 mg/mL LUVs in 10 mM sodium phosphate buffer pH 7.4, before addition of 22A peptide
Method in brief: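 Phospholipid (POPC or egg sphingomyelin) chloroform stock was dried under nitrogen and hydrated in 10 mM sodium phosphate, pH 7.4. It then went through 5–7 freeze-thaw cycles and was extruded 10 times through 100 nm membranes, at 25°C for POPC and 45°C for eSM. The 5.0 mg/mL LUV suspension was read for turbidity as UV absorbance at 600 nm on a microplate spectrophotometer.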

[2] = cited from earlier work
[3] = Dynamic light scattering particle size; type: physicochemical
Method in brief: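 LUVs (POPC or egg sphingomyelin) were made by drying the chloroform stock under nitrogen, hydrating in 10 mM sodium phosphate pH 7.4, doing 5–7 freeze-thaw cycles, and extruding 10× through 100 nm membranes (25°C POPC, 45°C eSM). For sHDL, 5.0 mg/mL lipid and peptide solutions were mixed 1:1 wt/wt (~3.75:1 molar). Samples were diluted to 1.0 mg/mL peptide, and intensity- and volume-weighted distributions were read at 25°C.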

[4] = Gel permeation chromatography; type: physicochemical
Method in brief: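 Test peptide alone in buffer, no phospholipid, at 1, 5 and 10 mg/mL; one condition also incubated at 50°C. Analysed by size-exclusion GPC on a TSK G3000SWx column (7.8 mm×30 cm), eluted with PBS at 1.0 mL/min at ambient temperature, UV detection at 220 nm. Molecular weight was assigned from retention time.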

[5] = molecular target: the molecule itself; experiment: SEC + other: dynamic light scattering
[6] = as restated in Results, no reference given
[7] = lipid LUV + 22A 1:1 wt/wt incubated 24 hr at 25°C
[8] = 22A 1 mg/mL in buffer without phospholipid, after incubation at 50°C
[9] = 22A in buffer without phospholipid, before dissociation

Q: What does the source list for `CCCCCCCC/C=C\CCCCCCCC(=O)O[C@H](COC(=O)CCCCCCCCCCCCCCC)COP(=O)([O-])OCC[N+](C)(C)C` [POPC, 1-palmitoyl-2-oleoyl-sn-glycero-3-phosphocholine]?
A: UV 600 nm absorbance (turbidity) of LUV solution [1]: 0.26; transition temperature (Tm) [2, 6]: −2 °C; transition temperature (Tm) [2]: −2 °C; LUV diameter ([3]; extruded LUVs, 5.0 mg/mL solutions, before addition of 22A peptide): 120 nm; DLS volume (distribution, %): LUV [3, 7]: 0.1%; DLS volume (distribution, %): sHDL [3, 7]: 99.9%; DLS intensity (size, nm): LUV ([3]; lipid LUV + 22A 1:1 wt/wt incubated 24 hr at 25°C, remaining liposomes): 137.3 nm; DLS volume (distribution, %): sHDL ([3]; lipid LUV + 22A 1:1 wt/wt incubated 24 hr at 37°C): 100%; DLS volume (distribution, %): sHDL ([3]; lipid LUV + 22A 1:1 wt/wt incubated 24 hr at 50°C): 100%

Q: What does the source list for PVLDLFRELLNELLEALKQKLK [22A]?
A: GPC retention time of monomeric peptide [4, 8]: 14.9 min; molecular weight corresponding to GPC retention time, monomeric peptide [4, 8]: ~ 2500 Da; association state of peptide without lipid ([4]; 22A in buffer without phospholipid, 1, 5 and 10 mg/mL, initial, GPC and DLS): self-associated; GPC retention time of self-associated peptide [4, 9]: 9.6 min; molecular weight corresponding to GPC retention time, self-associated peptide [4, 9]: ~ 145,000 Da

Q: With synthetic sphingomyelin [sSM] as the molecule, how does the “transition temperature (Tm)” value [2, 6] read?
A: Its value is “approximately 40 °C”.

Q: Does PVLDLFRELLNELLEALKQKLK [ESP-24218 peptide (22A), ApoA-I-mimetic peptide] bind [5]?
A: Result: binds
